Reference: ChEMBL document CHEMBL2331205, “Anti-hepatitis B virus and anti-cancer activities of novel isoflavone analogs” (Eur J Med Chem, 2013)

Columns and labels:
[1] = Selectivity index, ratio of CC50 for human HepG2(2.2.15) cells to IC50 for HBV infected in human HepG2(2.2.15) cells assessed as inhibition of HBsAg production; format: functional
Outline: (§1)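 Selectivity index calculated as CC50 in HepG2 2.2.15 cells (MTT, 9-day exposure) divided by IC50 for HBeAg or HBsAg reduction (ELISA of 9-day supernatants).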

[2] = system: HeLa; assay: Growth inhibition of human HeLa cells after 48 hrs by MTT assay; format: functional, cell-based
Outline: (§2)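 Cells seeded at 8000/well, treated 24 h later in duplicate with a range of concentrations (DMSO stock 10 g/L diluted in fresh medium), 48 h at 37 °C, 5% CO2. MTT (5 mg/ml in PBS) added for 4 h, formazan dissolved in DMSO, absorbance read at 570 nm. IC50 is the concentration giving 50% survival.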

[3] = Cytotoxicity against human HepG2(2.2.15) cells compound treated for 48 hrs followed by incubation for 9 days by MTT assay; format: cell-based
Outline: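 HepG2 2.2.15 cells kept 48 h in plates before adding compounds (DMSO stocks serially diluted in medium), then incubated at 37 °C for 9 days. Media-only wells as blank. MTT (5 g/L) added 4 h before lysis in 10% SDS/50% DMF, pH 7.2; OD at 570 nm gives percent cell death; CC50 derived.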

[4] = system: Hepatitis B virus; assay: Antiviral activity against HBV infected in human HepG2(2.2.15) cells assessed as inhibition of viral replication after 9 days by fluorescence PCR method; format: functional, organism-based; details: HepG2 2.2.15, 216 h
Outline: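 HepG2 2.2.15 cells given a range of compound concentrations for nine days; HBV DNA quantified by fluorescence PCR. IC50 taken as the concentration giving 50% inhibition of HBV DNA replication.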

[5] = system: A549; assay: Growth inhibition of human A549 cells after 48 hrs by MTT assay; format: functional, cell-based; details: A549, 48 h; outline: as §2
[6] = system: Huh-7; assay: Growth inhibition of human HuH7 cells after 48 hrs by MTT assay; format: functional, cell-based; details: Huh-7, 48 h; outline: as §2
[7] = system: Hepatitis B virus; assay: Antiviral activity against HBV infected in human HepG2(2.2.15) cells assessed as inhibition of HBsAg production after 9 days by ELISA; format: functional, organism-based; details: HepG2 2.2.15, 216 h
Outline: (§3)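 HepG2 2.2.15 cells (HBV-producing) given a range of compound concentrations for nine days; culture supernatants collected and HBsAg or HBeAg levels measured by ELISA. IC50 taken as the concentration giving 50% inhibition of antigen level.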

[8] = Growth inhibition of human L02 cells after 48 hrs by MTT assay; format: functional, cell-based; details: L02, 48 h; outline: as §2
[9] = Selectivity index, ratio of CC50 for human HepG2(2.2.15) cells to IC50 for HBV infected in human HepG2(2.2.15) cells assessed as inhibition of viral replication; format: functional
Outline: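 Selectivity index calculated as CC50 in HepG2 2.2.15 cells (MTT, 9-day exposure) divided by IC50 for HBV DNA reduction measured by fluorescence PCR after 9 days.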

[10] = Growth inhibition of human QGY7701 cells after 48 hrs by MTT assay; format: functional; details: QGY7701, 48 h; outline: as §2
[11] = system: Hepatitis B virus; assay: Antiviral activity against HBV infected in human HepG2(2.2.15) cells assessed as inhibition of HBeAg production after 9 days by ELISA; format: functional, organism-based; details: HepG2 2.2.15, 216 h; outline: as §3
[12] = Selectivity index, ratio of CC50 for human HepG2(2.2.15) cells to IC50 for HBV infected in human HepG2(2.2.15) cells assessed as inhibition of HBeAg production; format: functional; outline: as §1

Structure (SMILES) | Ratio CC50/IC50 [1] | IC50 [2] [µM] | CC50 at 48 h [3] [µM] | IC50 [4] [µM] | IC50 [5] [µM] | IC50 [6] [µM] | IC50 [7] [µM] | IC50 [8] [µM] | Ratio CC50/IC50 [9] | IC50 [10] [µM] | IC50 [11] [µM] | Ratio CC50/IC50 [12]
COc1ccc2c(=O)c(/C=C/C(=O)NCc3ccc(F)cc3)coc2c1 | 2.26 | > 100 | 133 | 11.2 | > 100 | 20.9 | 58.8 | > 200 | 11.84 | 7.96 | > 100 | 
COc1ccc2c(=O)c(/C=C/C(=O)Nc3ccccc3)coc2c1 | 32.7 | > 100 | 523 | > 100 | 51 | 9.05 | 16 | > 200 |  | 14 | 16.9 | 30.85
Cc1ccccc1NC(=O)/C=C/c1coc2cc(O)ccc2c1=O |  | 8.67 | 374 | > 100 | > 100 | 11.1 | > 100 | > 200 |  | 9.32 | > 100 | 
COc1ccc2c(=O)c(/C=C/C(=O)NCc3ccc(F)cc3F)coc2c1 | 5.55 | > 100 | 79.2 | 37 | 13.3 | > 100 | 14.3 | > 200 | 2.14 | > 100 | 14.8 | 5.35
COc1ccc(NC(=O)/C=C/c2coc3cc(O)ccc3c2=O)cc1 |  | > 100 | 976 | 7.01 | 12.8 | > 100 | > 100 | > 200 | 139.21 | > 100 | > 100 | 
COc1ccc2c(=O)c(/C=C/C(=O)NCCc3ccccc3F)coc2c1 | 9.55 | 12.2 | 457 | > 100 | 10.3 | > 100 | 47.9 | > 200 |  | 81.7 | > 100 | 
COc1ccc2c(=O)c(/C=C/C(=O)NCc3ccccc3)coc2c1 |  | 33.4 | 376 | 56.8 | 11.8 | 13.6 | > 100 | > 200 | 6.62 | > 100 | > 100 | 
O=C(/C=C/c1coc2cc(O)ccc2c1=O)NCc1ccc(F)cc1 |  | > 100 | 357 | 33.5 | > 100 | > 100 | > 100 | > 200 | 10.68 | > 100 | > 100 | 
COc1ccc2c(=O)c(/C=C/C(=O)NCc3ccccc3F)coc2c1 | 2.8 | > 100 | 146 | 68.6 | > 100 | 8.45 | 52.1 | > 200 | 2.13 | 34 | > 100 | 
COc1ccc(NC(=O)/C=C/c2coc3cc(OC)ccc3c2=O)cc1 |  | 13 | 718 | 14.2 | 23 | > 100 | > 100 | > 200 | 50.38 | > 100 | > 100 | 
COc1ccc2c(=O)c(/C=C/C(=O)Nc3cc(C)ccc3C)coc2c1 |  | 58.4 | 1100 | > 100 | 15.5 | 11.1 | > 100 | > 200 |  | > 100 | > 100 | 
O=c1[nH]cc(F)c(=O)[nH]1 [FLUOROURACIL] |  |  |  |  |  | 15.8 |  |  |  |  |  | 
COc1cccc(NC(=O)/C=C/c2coc3cc(OC)ccc3c2=O)c1 |  | 19.2 | 1130 | > 100 | 12.8 | 11.1 | > 100 | > 200 |  | 39.1 | > 100 | 
COc1ccc2c(=O)c(/C=C/C(=O)Nc3ccc(C)cc3)coc2c1 |  | 24.1 | 979 | 28.2 | 17.5 | > 100 | > 100 | > 200 | 34.69 | 39.3 | > 100 | 
COc1ccc2c(=O)c(/C=C/C(=O)Nc3ccccc3OC)coc2c1 |  | > 100 | 1050 | > 100 | > 100 | 32.3 | > 100 | > 200 |  | 17.6 | > 100 | 
COc1ccc2c(=O)c(/C=C/C(=O)NCCc3ccc(F)cc3)coc2c1 | 53.64 | > 100 | 786 | > 100 | 18.9 | 29.2 | 14.7 | > 200 |  | 24.8 | 14.7 | 53.45
COc1ccc2c(=O)c(/C=C/C(=O)Nc3ccccc3Cl)coc2c1 |  | 22.4 | 1010 | > 100 | 29.9 | 58.4 | > 100 | > 200 |  | 23 | > 100 | 
O=C(/C=C/c1coc2cc(O)ccc2c1=O)NCc1ccccc1 |  | > 100 | 436 | > 100 | > 100 | 4.69 | > 100 | > 200 |  | 63 | > 100 | 
COc1ccc2c(=O)c(/C=C/C(=O)NCc3cccc(F)c3)coc2c1 | 5.67 | 17.6 | 475 | 75.4 | 26.9 | 10.1 | 83.8 | > 200 | 6.3 | 28.6 | > 100 | 
CCOc1ccc(NC(=O)/C=C/c2coc3cc(OC)ccc3c2=O)cc1 |  | > 100 | 460 | > 100 | > 100 | 3.23 | > 100 | > 200 |  | > 100 | > 100 | 
COc1ccc2c(=O)c(/C=C/C(=O)Nc3ccccc3C)coc2c1 | 4 | 7.27 | 59.7 | > 100 | 23.4 | 26.9 | 14.9 | > 200 |  | 22.4 | 15.8 | 3.77
COc1ccc2c(=O)c(/C=C/C(=O)NCCc3cccc(F)c3)coc2c1 |  | 15.3 | 1030 | > 100 | 9.77 | 8.96 | > 100 | > 200 |  | 23.4 | > 100 | 
COc1ccc2c(=O)c(/C=C/C(=O)NCc3ccc(C)cc3)coc2c1 | 3.11 | > 100 | 257 | 53.5 | > 100 | 14.3 | 82.6 | > 200 | 4.81 | 10.2 | > 100 | 
COc1ccc2c(=O)c(/C=C/C(=O)Nc3ccc(F)cc3)coc2c1 |  | 9.68 | 743 | > 100 | 26.8 | 33.9 | > 100 | > 200 |  | > 100 | > 100 | 
O=C(/C=C/c1coc2cc(O)ccc2c1=O)NCCc1ccc(F)cc1 | 7.03 | > 100 | 102 | > 100 | 6.84 | > 100 | 14.6 | > 200 |  | > 100 | 15.4 | 6.64
COc1ccc2c(=O)c(/C=C/C(=O)Nc3cccc(C)c3)coc2c1 |  | > 100 | 554 | 34.9 | > 100 | 15.5 | > 100 | > 200 | 15.85 | > 100 | > 100 | 
